Experimental data published in article PMC11629119 (Pharmacology Research & Perspectives, 2024).
Values joined by “and” are separate entries in the source; they are usually repeats but may differ in a detail not shown here. Equal values may be shown once. “Also recorded” adds a separate entry of the source. Marks after values point to notes of the source that are not given here.

What was measured:
[1] = test system: 3D HepaRG; assay: Cell viability assay; format: cell-based, human; conditions: for higher toxicity of metabolite compared to its solvent (EC50, 3D HepaRG): 2‐MPA vs β‐PGME, 2‐MAA vs EGME; for EC50: Homo sapiens, HepaRG
In short: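 HepaRG spheroids formed from 3000 cells/well in U-bottom plates, 7 days pre-exposure. Dosing: half the medium replaced with twofold-concentrated compound; plates gas-permeable sealed. Ranges: glycol ethers 10–1000 mM, acid metabolites 1–25 mM, ethanol 1–600 mM; top solutions neutralised to pH 7.4, filtered. ATP by CellTiter-Glo luminescence at 48 h and 7 days, % of untreated control. EC50 calculated. N = 3–4 biological repeats, triplicates.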

[2] = test system: 2D HepaRG; assay: Cell viability assay; format: cell-based; conditions: Homo sapiens
In short: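 HepaRG seeded at 2.25 × 10⁵ cells/cm² in 96-well plates 7 days before exposure; plates gas-permeable sealed. Ranges: glycol ethers 10–1000 mM, metabolites 1–25 mM, ethanol 1–600 mM. Highest-concentration solutions neutralised to pH 7.4 with NaOH, filter-sterilised. ATP by CellTiter-Glo luminescence at 48 h and 7 days, as % untreated control. EC50 calculated. N = 3–4 biological repeats, triplicates.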

[3] = Data derived from Pubchem ref PubChem (nih.gov); cited from earlier work
[4] = TK model parameter; ref Devanthéry et al. [20]; cited from earlier work
[5] = TK model parameter; ref Kerns et al. [54]; cited from earlier work
[6] = test system: 3D HepaRG; assay: Albumin ELISA assay in 3D HepaRG supernatant; format: cell-based, human; conditions: 3D HepaRG exposed to 16 mM APAP for 48 h; untreated 78.4 ± 22.9 ng/mL
[7] = test system: ADH1C; assay: Gene expression q‐RT‐PCR in HepaRG, ADH1C; format: cell-based, human; conditions: 7‐day exposure
In short: (§1)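 HepaRG seeded at 2.25 × 10⁵ cells/cm² in 96-well plates for 7 days. RNA extracted with Qiazol/TRIzol plus glycogen. Reverse transcription with M-MLV and oligo dT. TaqMan probe qPCR program: 95°C 10 min, then 40 cycles of 95°C 15 s and 60°C 1 min.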

[8] = used for β‐PGME to PG in TK model; ref Gargas et al. [55]; cited from earlier work
[9] = test system: human hepatocytes; conditions: EGME, from reported Km and Vmax applying the scaling factors of this study
[10] = test system: ALDH2; assay: Gene expression q‐RT‐PCR in HepaRG, ALDH2; format: cell-based, human; conditions: 7‐day exposure
In short: as §1

[11] = test system: human hepatocytes; conditions: EGME; cited from earlier work
[12] = test system: CYP2E1; assay: Gene expression q‐RT‐PCR in HepaRG, CYP2E1; format: cell-based, human; conditions: 7‐day exposure
In short: as §1

[13] = test system: ADH / ALDH in human liver S9 fraction; assay: Inhibition of 2‐MPA formation in S9 incubations; format: biochemical; conditions: 5 mM β‐PGME, S9, NAD+ only, 45 min
In short: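 Human liver S9 (2 mg/mL) in 100 mM potassium phosphate pH 7.4, 3 mM MgCl₂. Substrate 5 mM, chosen below ADH saturation; NAD⁺ as sole cofactor. ADH inhibitor at 50 μM or ALDH inhibitor at 10 μM, final. 5 min preincubation; cofactor starts reaction; 45 min, 37°C, 300 rpm. Stopped with ice-cold acetonitrile. Acid metabolite by HPLC-MS/MS. N = 3, duplicates. One-way ANOVA/Dunnett versus control.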

[14] = plasma binding; measured data derived from literature ref 32; cited from earlier work
[15] = S9 fraction incubation, Michaelis–Menten kinetics β‐PGME to 2‐MPA; format: in vitro ADME, human; conditions: human, human liver S9 fraction, pH 7.4
In short: (§2)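 Human liver S9 (2 mg/mL), 100 mM phosphate pH 7.4, 3 mM MgCl₂, substrate 0.1–8 mM; 1 mM NAD⁺ plus 1 mM NADPH start the reaction after 5 min preincubation. 45 min, 37°C; cofactor-free controls; acetonitrile stop. Metabolite by HPLC-MS/MS. Km/Vmax by nonlinear Michaelis–Menten fit; CLint = Vmax/Km. Scaled via physiological factors; well-stirred model (QH 20.7 mL/min/kg, fu,inc by Hallifax–Houston). N = 3, duplicates.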

[16] = test system: human liver subcellular fraction (S9); assay: as above; format: in vitro ADME
In short: as §2

[17] = cited from earlier work
[18] = S9 fraction incubation, solvent loss and metabolite formation; format: in vitro ADME, human; conditions: human, human liver S9 fraction; for microsomal CLint at 700 μM: pH 7.4, CLint, in vitro, S9, measured, 700 μM β‐PGME; for CLint scaled at 700 μM: pH 7.4, Predicted CL int, in vivo
In short: (§3)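 S9 2 mg/mL, 100 mM phosphate pH 7.4, 3 mM MgCl₂, 1 mM NAD⁺/NADPH; substrate 700 μM, 37°C. Aliquots at 1, 12, 23, 34, 45 min quenched with 2 volumes ice-cold acetonitrile; cofactor-free controls. Elimination or formation constant from slope of ln % parent remaining or ln metabolite versus time; CLint = k × volume / S9 protein. Scaled to CLh with well-stirred model. N = 3, duplicates.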

[19] = test system: human liver subcellular fraction (S9); assay: as above; format: in vitro ADME; conditions: for In vitro predicted hepatic organ clearance (CL h), CLmetMPA: measured; for Predicted CL h: well‐stirred liver model
In short: as §3

[20] = Metabolite formation in the 3D HepaRG liver model; format: in vitro ADME, human; conditions: human, 3D HepaRG spheroids
In short: (§4)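 HepaRG spheroids (79 per well, 2772 cells each) formed 7 days in ultra-low-attachment micro-arrays. Substrate added as threefold concentrate to 5 mM final; 37°C, 5% CO₂, sealed. Supernatant sampled at 1, 15, 30, 45 min and 1, 6, 24 h, acetonitrile-quenched. Metabolite by HPLC-MS/MS. Formation constant from ln concentration versus time over 60 min; CLint per million cells. fu,inc by Kilford method (1.46 × 10⁶ cells/mL); well-stirred CLh. N = 3.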

[21] = test system: 3D HepaRG; assay: Metabolite formation in the 3D HepaRG liver model; format: in vitro ADME, human; conditions: 3D HepaRG, metabolite formation
In short: as §4

[22] = β‐PGME → 2‐MPA, S9 2 mg/mL, 45 min

SMILES: COCC(=O)O [2‐MAA, 2‐Methoxyacetic acid, reference compound]
- higher toxicity of metabolite compared to its solvent (EC50, 3D HepaRG) [1]: ~50 fold
- EC50 ([1]; 48 h): 11 mM
- EC50 ([1]; 168 h): 9 mM
- EC50 ([2]; 48 h): 31 mM
- EC50 ([2]; 168 h): 16 mM
- logP [3]: −0.30

SMILES: COC(C)C(=O)O (stereo not drawn) [2‐MPA, 2‐Methoxypropionic acid]
- higher toxicity of metabolite compared to its solvent (EC50, 3D HepaRG) [1]: approximately fourfold; also recorded: approximately four times lower
- EC50 ([1]; 48 h): 46 mM
- EC50 ([1]; 168 h): 26 mM
- EC50 ([2]; 48 h): 81 mM
- EC50 ([2]; 168 h): 34 mM
- Urinary excretion rate of 2‐MPA (KMPA) [4]: 0.09 h⁻¹
- Permeability coefficient (BBB) (PeMPA) [5]: 100 ×10⁻⁶ cm/s

SMILES: CC(=O)Nc1ccc(O)cc1 [APAP, acetaminophen]
- albumin secretion (albumin concentration in medium) [6]: 1.78 ± 0.68 ng/mL

SMILES: COCCO [EGME, 2‐Methoxyethanol]
- expression of ADH1C [7]: not induced
- Kinetic constant EGME → EG (ethylene glycol) (CLmetPG) [8]: 5 mL/min/kg
- calculated in vitro CLint [9]: 0.62 µL/min/mg
- logP [3]: −0.80
- expression of ALDH2 [10]: not induced
- V max [11]: 61.3 nmol/h/10^6 cells
- expression of CYP2E1 [12]: not induced

SMILES: c1ccc(-c2ccc3nc(-c4ccccc4)cn3c2)cc1 [GA11, 2,6‐diphenylimidazo[1,2‐a]pyridine]
- 2‐MPA formation compared to control incubations ([13]; 10 μM GA11 (ALDH inhibitor)): significantly reduced

SMILES: COCC(C)O (stereo not drawn) [PGME, 1‐Methoxypropan‐2‐ol]
- fu,b [14]: 0.540 ^c 0.540 ^c
- EC50 ([1]; 168 h): 96 mM
- expression of ADH1C [7]: not induced
- logP [3]: −0.49 −0.49
- expression of ALDH2 [10]: not induced
- expression of CYP2E1 [12]: not induced

SMILES: CCO [ethanol]
- expression of ADH1C [7]: not induced
- expression of ALDH2 [10]: not induced
- expression of CYP2E1 [12]: not induced

SMILES: Cc1cn[nH]c1 [fomepizole, 4‐methyl pyrazole]
- 2‐MPA formation compared to control incubations ([13]; 50 μM fomepizole (ADH inhibitor)): significantly reduced

SMILES: COC(C)CO (stereo not drawn) [β‐PGME, 2‐Methoxypropan‐1‐ol]
- fu,b [14]: 0.540 ^c 0.540 ^c
- CLint scaled [15]: 0.6 ± 0.09 mL/min/kg
- microsomal CLint [15]: 0.19 ± 0.03 µL/min/mg
- Predicted CL h ([16]; S9, calculated (Vmax/Km), well‐stirred liver model): 0.36 ± 0.05 mL/min/kg
- In vitro predicted hepatic organ clearance (CL h), CLmetMPA ([16]; S9, metabolite formation, calculated (V max/K m)): 0.36 mL/min/kg
- K m [16, 22]: 5.572 ± 2.171 mM
- V max [16, 22]: 1.04 ± 0.28 nmol/min/mg
- EC50 ([1]; 168 h): 86 mM
- excretion of conjugated β‐PGME [17]: 3%
- β‐PGME excreted as 2‐MPA ([17]; published rat studies): more than 60%
- microsomal CLint at 700 μM ([18]; metabolite formation): 40.9 ± 5.19 µL/min/mg
- microsomal CLint at 700 μM ([18]; solvent loss): 3.8 ± 2.14 µL/min/mg
- CLint scaled at 700 μM ([18]; S9, metabolite formation): 127 ± 16.1 mL/min/kg
- CLint scaled at 700 μM ([18]; S9, solvent loss): 11.8 ± 6.67 mL/min/kg
- In vitro predicted hepatic organ clearance (CL h), CLmetMPA ([19]; S9, metabolite formation): 16.4 mL/min/kg
- Predicted CL h ([19]; S9, metabolite formation): 16.4 ± 0.47 mL/min/kg
- In vitro predicted hepatic organ clearance (CL h), CLmetMPA ([19]; S9, solvent loss): 5 mL/min/kg
- Predicted CL h ([19]; S9, solvent loss): 5.00 ± 2.52 mL/min/kg and 5.03 ± 2.52 mL/min/kg
- clearance ranking based on in vitro predicted CLh values ([19]; overall generated CLh values (S9 and 3D HepaRG), reported clearance rankings): low to medium clearance compound
- logP [3]: −0.49 −0.49
- CLint scaled at 5 mM [20]: 28.2 ± 2.5 mL/min/kg
- hepatocyte CLint at 5 mM [20]: 9.34 ± 0.83 µL/min/1e6 cells
- microsomal CLint at 5 mM [20]: 9.62 ± 0.85 µL/min/mg
- In vitro predicted hepatic organ clearance (CL h), CLmetMPA ([21]; measured): 9.07 mL/min/kg
- Predicted CL h ([21]; well‐stirred liver model): 9.07 ± 0.44 mL/min/kg
